From ChEMBL document CHEMBL1125123, “Antimalarial activity of new water-soluble dihydroartemisinin derivatives. 3. Aromatic amine analogues” (J Med Chem, 1990)
Converted amounts (≈) assume the structure as drawn.

Key:
Plasmodium falciparum [1] = experiment: Antimalarial activity against Plasmodium falciparum W-2 Indochina in human malaria; format: functional, organism-based
Procedure, shortened: (§1)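 Compounds dissolved in DMSO and 70% ethanol, then diluted in RPMI 1640 with 10% human plasma and tested over 1.56–100 × 10⁻⁹ M. Parasites at 0.5% parasitemia and 1% hematocrit were exposed to compound for 24 h before ³H-hypoxanthine was added. Uptake was read by scintillation counting, and IC50 was derived by nonlinear regression of concentration-response data.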

Plasmodium falciparum [2] = experiment: Antimalarial activity against Plasmodium falciparum D6 Africa in human malaria; format: functional, organism-based; procedure, shortened: as §1

Compound | IC50 (Plasmodium falciparum [1]) | IC50 (Plasmodium falciparum [2])
C[C@@H]1CC[C@H]2[C@](C)(Br)[C@@H](Nc3ccccn3)O[C@@H]3O[C@@]4(C)CC[C@@H]1[C@]32OO4 | 1.19 ng/mL (≈ 2.71 nM) | 7.72 ng/mL (≈ 17.6 nM)
C[C@@H]1CC[C@H]2[C@](C)(Br)[C@@H](Nc3ncccn3)O[C@@H]3O[C@@]4(C)CC[C@@H]1[C@]32OO4 | 5.56 ng/mL (≈ 12.6 nM) | 26 ng/mL (≈ 59 nM)
C[C@@H]1CC[C@H]2[C@@H](C)C(=O)O[C@@H]3O[C@@]4(C)CC[C@@H]1[C@]32OO4 [ARTEMISININ] | – | 0.56 ng/mL (≈ 1.98 nM)
C[C@@H]1CC[C@H]2[C@](C)(Br)[C@@H](Nc3cccc(F)c3)O[C@@H]3O[C@@]4(C)CC[C@@H]1[C@]32OO4 | < 0.16 ng/mL | 0.16 ng/mL (≈ 0.351 nM)
C[C@@H]1CC[C@H]2[C@](C)(Br)[C@@H](Nc3ccccc3)O[C@@H]3O[C@@]4(C)CC[C@@H]1[C@]32OO4 | 0.63 ng/mL (≈ 1.44 nM) | 3.42 ng/mL (≈ 7.8 nM)
C[C@@H]1CC[C@H]2[C@](C)(Br)[C@@H](Nc3nccs3)O[C@@H]3O[C@@]4(C)CC[C@@H]1[C@]32OO4 | 0.21 ng/mL (≈ 0.472 nM) | 0.91 ng/mL (≈ 2.04 nM)
